Experimental data as given in ChEMBL document CHEMBL3399995, “Synthesis and biological evaluation of benzimidazole acridine derivatives as potential DNA-binding and apoptosis-inducing agents” (Bioorg Med Chem, 2015).
One block for each compound: values may come before it. Active and inactive are the calls of the source. The rule behind the calls is not given here.

What was measured:
[1] = tested on: K562; assay: Antiproliferative activity against human K562 cells after 48 hrs by MTT assay; assay type: functional, cell-based; conditions: K562, 48 h
Summary of the method: (§1)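 Cells were grown at 37 °C in 5% CO₂ with 10% FBS, penicillin and streptomycin. Media were IMDM for K562; DMEM for HepG-2, A-375, U-118 MG and A172; RPMI 1640 for CNE-2 and HeLa; MEM-EBSS for U251. MTT (5 mg/mL) was added for 4 h at 37 °C, formazan dissolved in DMSO, and A490 read. IC50 is the concentration giving 50% growth inhibition.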

[2] = biological target: T1, DNA topoisomerase 1 (Homo sapiens) (UniProt P11387); assay: Inhibition of recombinant human DNA topoisomerase 1 assessed as relaxation of plasmid DNA pBR322 at 50 uM by agarose gel electrophoresis
T1 sequence (whole entry): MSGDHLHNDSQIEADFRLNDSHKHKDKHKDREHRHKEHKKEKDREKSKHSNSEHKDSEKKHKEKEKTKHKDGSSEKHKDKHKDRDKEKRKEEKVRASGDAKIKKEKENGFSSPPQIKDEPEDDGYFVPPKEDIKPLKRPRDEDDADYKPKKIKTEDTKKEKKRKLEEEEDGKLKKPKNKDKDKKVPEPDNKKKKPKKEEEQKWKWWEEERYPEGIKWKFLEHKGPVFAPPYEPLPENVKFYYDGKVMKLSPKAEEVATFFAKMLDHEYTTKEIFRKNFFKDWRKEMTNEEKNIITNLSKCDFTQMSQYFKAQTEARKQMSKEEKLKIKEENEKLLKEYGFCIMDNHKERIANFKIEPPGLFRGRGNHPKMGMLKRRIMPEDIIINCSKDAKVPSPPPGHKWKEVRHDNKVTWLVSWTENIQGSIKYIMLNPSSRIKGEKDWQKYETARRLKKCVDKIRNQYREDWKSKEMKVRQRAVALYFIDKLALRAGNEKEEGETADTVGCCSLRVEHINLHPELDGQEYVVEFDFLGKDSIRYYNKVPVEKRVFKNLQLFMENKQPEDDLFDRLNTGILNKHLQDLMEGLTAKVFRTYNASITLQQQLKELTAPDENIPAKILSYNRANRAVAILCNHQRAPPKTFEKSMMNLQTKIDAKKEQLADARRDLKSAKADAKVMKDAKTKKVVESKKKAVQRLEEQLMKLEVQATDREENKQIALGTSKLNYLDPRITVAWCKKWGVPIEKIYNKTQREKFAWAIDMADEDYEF
Summary of the method: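 pBR322 (100 ng) was incubated with 1.0 unit recombinant human topoisomerase I and compound (50 μM) at 37 °C for 30 min. Relaxation buffer was 35 mM Tris-HCl pH 8.0, 5 mM MgCl2, 72 mM KCl, 0.01% BSA, 2 mM spermidine, 5 mM DTT. Products were resolved on 1% agarose in TAE at 100 V for 25 min and stained with ethidium bromide.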

[3] = tested on: HepG2; assay: Antiproliferative activity against human HepG2 cells after 48 hrs by MTT assay; assay type: functional, cell-based; conditions: HepG2, 48 h; summary of the method: as §1
[4] = Antiproliferative activity against human U118MG cells after 48 hrs by MTT assay; assay type: functional, cell-based; conditions: U-118-MG; summary of the method: as §1
[5] = tested on: K562; assay: Induction of apoptosis in human K562 cells assessed as apoptotic cells at 10 uM by annexin V-FITC/propidium iodide staining-based flow cytometry (reference value: 0.162%)
[6] = tested on: K562; assay: Induction of apoptosis in human K562 cells assessed as early apoptotic cells at 10 uM by annexin V-FITC/propidium iodide staining-based flow cytometry (reference value: 0.709%)
[7] = tested on: K562; assay: Induction of apoptosis in human K562 cells assessed as activation of caspase 3 at 10 uM after 48 hrs by Western blot analysis; assay type: functional, cell-based
Summary of the method: (§2)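 K562 cells in 6 cm dishes were exposed to 1, 5 or 10 μM for 48 h, then lysed at 0 °C for 0.5 h and spun at 20,000 g for 10 min. Protein was measured by BCA. Lysates were run on 12% SDS-PAGE and transferred to PVDF. Membranes were blocked in 5% milk for 1 h, then given primary antibody overnight at 4 °C.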

[8] = tested on: K562; assay: Induction of apoptosis in human K562 cells assessed as PARP cleavage at 10 uM after 48 hrs by Western blot analysis; assay type: functional, cell-based; summary of the method: as §2
[9] = tested on: K562; assay: Induction of apoptosis in human K562 cells assessed as viable cells at 10 uM by annexin V-FITC/propidium iodide staining-based flow cytometry (reference value: 98.9%); assay type: functional; conditions: read-out: Activity
[10] = tested on: K562; assay: Induction of apoptosis in human K562 cells assessed as viable cells at 2.5 uM by annexin V-FITC/propidium iodide staining-based flow cytometry (reference value: 98.9%); assay type: functional; conditions: read-out: Activity
[11] = tested on: A-375; assay: Antiproliferative activity against human A375 cells after 48 hrs by MTT assay; assay type: functional, cell-based; conditions: A-375, 48 h; summary of the method: as §1
[12] = tested on: Calf thymus DNA; assay: Binding affinity to calf thymus DNA after 3 mins by UV-vis absorption spectra analysis; assay type: nucleic-acid assay, Bos taurus
Summary of the method: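 ct DNA titration of the compound (40 μM) in 10 mM Tris-HCl, 10 mM NaCl, pH 7.0, at [DNA]/[compound] 0–1.0, in a 1.0 cm quartz cell. Samples sat 3 min before UV-vis spectra were recorded. Kb was taken as the slope-to-intercept ratio of [DNA]/(εa−εf) plotted against [DNA].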

[13] = tested on: K562; assay: Induction of apoptosis in human K562 cells assessed as necrotic cells at 10 uM by annexin V-FITC/propidium iodide staining-based flow cytometry (reference value: 0.203%); assay type: functional
[14] = tested on: K562; assay: Induction of apoptosis in human K562 cells assessed as early apoptotic cells at 2.5 uM by annexin V-FITC/propidium iodide staining-based flow cytometry (reference value: 0.709%)
[15] = Antiproliferative activity against human A172 cells after 48 hrs by MTT assay; assay type: functional, cell-based; conditions: A 172, 48 h; summary of the method: as §1
[16] = tested on: Calf thymus DNA; assay: Binding affinity to calf thymus DNA after 3 mins by fluorescence absorption spectroscopy; assay type: nucleic-acid assay; conditions: Bos taurus
Summary of the method: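 Fluorescence titration of the compound (3.75 μM final) in 10 mM Tris-HCl, 10 mM NaCl, pH 7.0, with ct DNA at 0, 1, 2, 3, 4 and 5 μM final. Samples sat 3 min before emission spectra were recorded. The binding constant came from the Stern-Volmer fit F0/F = 1 + K[Q], with [Q] the DNA concentration.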

[17] = tested on: U-251; assay: Antiproliferative activity against human U251 cells after 48 hrs by MTT assay; assay type: functional, cell-based; conditions: U-251, 48 h; summary of the method: as §1
[18] = tested on: HeLa; assay: Antiproliferative activity against human HeLa cells after 48 hrs by MTT assay; assay type: functional, cell-based; summary of the method: as §1
[19] = Antiproliferative activity against human CNE2 cells after 48 hrs by MTT assay; assay type: functional, cell-based; conditions: CNE-2, 48 h; summary of the method: as §1
[20] = tested on: K562; assay: Induction of apoptosis in human K562 cells assessed as necrotic cells at 2.5 uM by annexin V-FITC/propidium iodide staining-based flow cytometry (reference value: 0.203%); assay type: functional
[21] = tested on: K562; assay: Induction of apoptosis in human K562 cells assessed as late apoptotic or necrotic cells at 2.5 uM by annexin V-FITC/propidium iodide staining-based flow cytometry (reference value: 0.162%)
[22] = tested on: K562; assay: Induction of apoptosis in human K562 cells assessed as loss of mitochondrial membrane potential at 10 uM using JC-1 staining by fluorescence assay; assay type: functional, cell-based
Summary of the method: (§3)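 Mitochondrial membrane potential in treated K562 cells (0, 2.5, 10 μM) was measured with a JC-1 kit. Red fluorescence marks high potential and green marks low. CCCP at 10 μM served as positive control.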

[23] = tested on: K562; assay: Induction of apoptosis in human K562 cells assessed as downregulation of Bcl-xL protein expression at 10 uM after 48 hrs by Western blot analysis; assay type: functional, cell-based; summary of the method: as §2
[24] = tested on: K562; assay: Induction of apoptosis in human K562 cells assessed as activation of caspase 9 at 10 uM after 48 hrs by Western blot analysis; assay type: functional, cell-based; summary of the method: as §2
[25] = tested on: K562; assay: Induction of apoptosis in human K562 cells assessed as loss of mitochondrial membrane potential at 2.5 uM using JC-1 staining by fluorescence assay; assay type: functional, cell-based; summary of the method: as §3
[26] = tested on: K562; assay: Induction of apoptosis in human K562 cells assessed as activation of caspase 7 at 10 uM after 48 hrs by Western blot analysis; assay type: functional, cell-based; summary of the method: as §2

IC50 [1]: 7.52 µM | inhibition [2]: Active | IC50 [3]: > 50 µM
SMILES: CCc1ccc2nc3ccccc3c(NCc3nc4ccccc4[nH]3)c2c1

IC50 [1]: 42.6 µM | inhibition [2]: Active | IC50 [3]: > 50 µM
SMILES: Cc1cccc2c(NCc3nc4ccccc4[nH]3)c3ccccc3nc12

IC50 [1]: 12.3 µM | inhibition [2]: Active | IC50 [3]: 38.8 µM
SMILES: Cc1ccc2nc3ccccc3c(NCc3nc4ccccc4[nH]3)c2c1

IC50 [1]: 25.1 µM | inhibition [2]: Active | IC50 [3]: 32.6 µM
SMILES: Cc1ccc2c(NCc3nc4ccccc4[nH]3)c3ccccc3nc2c1

IC50 [11]: 3.2 µM | Activity [16]: Active | IC50 [17]: 2.39 µM | IC50 [1]: 2.68 µM | IC50 [18]: 2.76 µM | inhibition [2]: Active | IC50 [3]: 8.11 µM
SMILES: CCCCc1ccc2nc3ccccc3c(NCc3nc4ccccc4[nH]3)c2c1
IC50 [4]: 1.98 µM | apoptotic cells at 10 µM [5]: 10.6% | early apoptotic cells at 10 µM [6]: 57.3% | Activity [7]: Active | Activity [8]: Active | viability at 10 µM [9]: 30.8% | viability at 2.5 µM [10]: 83.3% | Kb [12]: 1.88 ×10⁵ /M | Activity [13]: 1.37% | early apoptotic cells at 2.5 µM [14]: 14.9% | IC50 [15]: 2.86 µM | IC50 [19]: 2.62 µM | Activity [20]: 0.55% | late apoptotic or necrotic cells at 2.5 µM [21]: 1.27% | Activity [22]: Active | Activity [23]: Active | Activity [24]: Active | Activity [25]: Active | Activity [26]: Active

IC50 [1]: 8.63 µM | inhibition [2]: Active | IC50 [3]: 4.53 µM
SMILES: COc1ccc2nc3ccccc3c(Nc3nc4ccccc4[nH]3)c2c1

IC50 [1]: 7.46 µM | inhibition [2]: Active | IC50 [3]: 28.5 µM
SMILES: COc1cccc2c(NCc3nc4ccccc4[nH]3)c3ccccc3nc12

IC50 [1]: 7.2 µM | inhibition [2]: Active | IC50 [3]: 6.32 µM
SMILES: COc1cccc2c(Nc3nc4ccccc4[nH]3)c3ccccc3nc12

IC50 [1]: 17.4 µM | inhibition [2]: Active | IC50 [3]: 25.7 µM
SMILES: Fc1cc2nc3ccccc3c(NCc3nc4ccccc4[nH]3)c2cc1F

IC50 [1]: 14 µM | inhibition [2]: Active | IC50 [3]: > 50 µM
SMILES: c1ccc2[nH]c(Sc3c4ccccc4nc4ccccc34)nc2c1

IC50 [1]: > 50 µM | inhibition [2]: Active | IC50 [3]: 4.01 µM
SMILES: c1ccc2[nH]c(Nc3c4ccccc4nc4ccccc34)nc2c1

IC50 [1]: 2.82 µM | inhibition [2]: Active | IC50 [3]: > 50 µM
SMILES: c1ccc2[nH]c(-c3ccc(Nc4c5ccccc5nc5ccccc45)cc3)nc2c1

IC50 [1]: 11.2 µM | inhibition [2]: Active | IC50 [3]: > 50 µM
SMILES: c1ccc2[nH]c(CNc3c4ccccc4nc4ccccc34)nc2c1

IC50 [1]: 28.5 µM | inhibition [2]: Active | IC50 [3]: 10.7 µM
SMILES: Fc1ccc2c(NCc3nc4ccccc4[nH]3)c3ccccc3nc2c1

IC50 [1]: 11.8 µM | inhibition [2]: Active | IC50 [3]: 40.6 µM
SMILES: Clc1ccc2nc3ccccc3c(NCc3nc4ccccc4[nH]3)c2c1

IC50 [1]: 15.2 µM | inhibition [2]: Active | IC50 [3]: 15.4 µM
SMILES: COc1ccc2c(NCc3nc4ccccc4[nH]3)c3ccccc3nc2c1

IC50 [1]: 4.68 µM | inhibition [2]: Active | IC50 [3]: 8.92 µM
SMILES: COc1ccc2nc3ccccc3c(NCc3nc4ccccc4[nH]3)c2c1
